Data: ChEMBL document CHEMBL1149489, “Synthesis and biological evaluation of benzamides and benzamidines as selective inhibitors of VEGFR tyrosine kinases” (Bioorg Med Chem Lett, 2006)
Active and inactive are the calls of the source. The rule behind the calls is not given here.

What follows are compounds tested against Epidermal growth factor receptor (Homo sapiens) (UniProt P00533) (assay: Inhibition of EGFR at 10 uM).
Method in brief: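 ELISA autophosphorylation-type assay. Wells were coated overnight at 4 °C with 50 µg/ml poly(Glu:Tyr, 4:1) in PBS. The kinase reaction ran 20 min in 50 mM HEPES, 125 mM NaCl, 10 mM MgCl2, pH 7.4, with 100 µM ATP and compound at 10 µM. Phosphotyrosine was detected with HRP anti-phosphotyrosine antibody and TMB, acid-stopped, and read at A450.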

Sequence of Epidermal growth factor receptor (Homo sapiens) (P00533 whole entry): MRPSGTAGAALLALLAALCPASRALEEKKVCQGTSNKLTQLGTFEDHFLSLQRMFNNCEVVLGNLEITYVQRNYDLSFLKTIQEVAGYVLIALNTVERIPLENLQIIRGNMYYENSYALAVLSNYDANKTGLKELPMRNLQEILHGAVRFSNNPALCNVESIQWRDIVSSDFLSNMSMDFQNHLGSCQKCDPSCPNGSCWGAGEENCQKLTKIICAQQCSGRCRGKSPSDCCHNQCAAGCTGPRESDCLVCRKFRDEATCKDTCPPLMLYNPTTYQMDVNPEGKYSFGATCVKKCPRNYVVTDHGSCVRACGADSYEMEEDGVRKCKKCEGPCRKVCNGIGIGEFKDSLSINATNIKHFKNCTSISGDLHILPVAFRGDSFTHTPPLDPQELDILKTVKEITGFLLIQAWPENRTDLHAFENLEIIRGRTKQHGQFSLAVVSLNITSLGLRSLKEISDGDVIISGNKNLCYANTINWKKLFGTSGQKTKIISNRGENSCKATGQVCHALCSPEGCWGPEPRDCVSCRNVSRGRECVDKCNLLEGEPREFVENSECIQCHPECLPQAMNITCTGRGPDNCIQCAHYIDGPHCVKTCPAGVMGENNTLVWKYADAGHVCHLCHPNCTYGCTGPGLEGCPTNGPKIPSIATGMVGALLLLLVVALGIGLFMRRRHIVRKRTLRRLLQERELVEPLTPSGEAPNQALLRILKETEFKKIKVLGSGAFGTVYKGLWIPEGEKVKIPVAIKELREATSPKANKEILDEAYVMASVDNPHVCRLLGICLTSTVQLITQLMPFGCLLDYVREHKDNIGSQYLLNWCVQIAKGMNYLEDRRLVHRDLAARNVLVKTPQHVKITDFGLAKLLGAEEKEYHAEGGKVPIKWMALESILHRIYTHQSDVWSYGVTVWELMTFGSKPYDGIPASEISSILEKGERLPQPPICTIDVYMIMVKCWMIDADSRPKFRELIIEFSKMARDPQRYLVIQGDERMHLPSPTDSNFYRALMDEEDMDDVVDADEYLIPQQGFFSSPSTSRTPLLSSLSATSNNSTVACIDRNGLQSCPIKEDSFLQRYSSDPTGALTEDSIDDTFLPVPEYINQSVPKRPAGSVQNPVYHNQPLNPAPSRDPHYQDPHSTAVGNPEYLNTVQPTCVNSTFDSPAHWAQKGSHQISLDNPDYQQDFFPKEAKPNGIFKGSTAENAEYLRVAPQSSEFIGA

Activity, inactive:
O=C(Nc1ccccn1)c1ccccc1NCc1ccncc1
O=C(Nc1ccccc1C(F)(F)F)c1ccccc1OCc1ccncc1
COc1cc(OCc2ccncc2)c(C(=O)Nc2ccccc2Cl)cc1OC
COc1cc(OCc2ccncc2)c(C(=N)Nc2ccccc2Cl)cc1OC
COc1cc(NCc2ccncc2)c(C(=N)Nc2ccccc2C(F)(F)F)cc1OC
COc1cc(OCc2ccncc2)c(C(=N)Nc2ccccc2C(F)(F)F)cc1OC
O=C(Nc1ncccn1)c1ccccc1NCc1ccncc1
O=C(Nc1ccccc1Cl)c1ccccc1OCc1ccncc1
N=C(Nc1ccccc1C(F)(F)F)c1ccccc1OCc1ccncc1
N=C(Nc1ccc(Cl)cc1)c1ccccc1NCc1ccncc1
N=C(Nc1ccccc1Cl)c1ccccc1OCc1ccncc1
COc1cc(NCc2ccncc2)c(C(=N)Nc2ccc(Cl)cc2)cc1OC
COc1cc(OCc2ccncc2)c(C(=O)Nc2cnccn2)cc1OC
N=C(Nc1ccccc1Cl)c1ccccc1NCc1ccncc1
COc1cc(NCc2ccncc2)c(C(=O)Nc2cnccn2)cc1OC
O=C(Nc1cnccn1)c1ccccc1NCc1ccncc1
COc1cc(OCc2ccncc2)c(C(=O)Nc2ccccn2)cc1OC
COc1cc(NCc2ccncc2)c(C(=N)Nc2ccccc2Cl)cc1OC
COc1cc(NCc2ccncc2)c(C(=O)Nc2ccccn2)cc1OC
COc1cc(OCc2ccncc2)c(C(=O)Nc2ccc(Cl)cc2)cc1OC
N=C(Nc1ccc(Cl)cc1)c1ccccc1OCc1ccncc1
COc1cc(NCc2ccncc2)c(C(=O)Nc2ncccn2)cc1OC
N=C(Nc1ccccc1C(F)(F)F)c1ccccc1NCc1ccncc1
COc1cc(OCc2ccncc2)c(C(=O)Nc2ccccc2C(F)(F)F)cc1OC
COc1cc(OCc2ccncc2)c(C(=N)Nc2ccc(Cl)cc2)cc1OC
COc1cc(OCc2ccncc2)c(C(=O)Nc2ncccn2)cc1OC
